According to ChEMBL document CHEMBL5257040, “Discovery of VU2957 (Valiglurax): An mGlu4 Positive Allosteric Modulator Evaluated as a Preclinical Candidate for the Treatment of Parkinson's Disease” (ACS Med Chem Lett, 2019):
Converted amounts (≈) assume the structure as drawn.

Key:
[1] = Oral bioavailability in Cynomolgus monkey at 3 mg/kg administered as spray-dried dispersion formulation and measured upto 24 hrs by LC-MS/MS analysis; assay type: ADME, organism-based, Macaca fascicularis; conditions: in vivo
Method in brief: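 Cynomolgus oral dosing used a spray-dried dispersion of the compound with HPMCP-HP55 polymer at a 25%/75% drug-to-polymer ratio. Oral bioavailability (%F) was determined from plasma exposure.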

[2] = Solubility of compound intestinal fluid assessed as AUC administered as active pharmaceutical ingredient (API) formulation; assay type: ADME
[3] = Drug uptake in cerebrospinal fluid of haloperidol-induced catalepsy Sprague-Dawley rat model at 0.3 to 30 mg/kg,po; assay type: ADME, organism-based; conditions: in vivo, dose 0.3-30 mg/kg, read-out: Ct
Method in brief: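 Rats were given haloperidol 1.5 mg/kg i.p. to induce catalepsy and dosed orally at 0.3–30 mg/kg, N = 8–10 per group. Total plasma and CSF concentrations were measured alongside the catalepsy read-out. Satellite rats were used for PK in the time-course study.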

[4] = Oral bioavailability in Sprague-Dawley rat at 3 mg/kg and measured upto 24 hrs by LC-MS/MS analysis; assay type: ADME, organism-based; conditions: in vivo
Method in brief: (§1)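 Single-dose iv and oral PK in separate arms: mouse 1 mg/kg iv / 3 mg/kg po, SD rat 0.2/3, beagle 0.5/3, cynomolgus 0.2/3 mg/kg. Plasma parameters (Vss, Tmax, F) are means of two to three animals per species.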

[5] = Elimination half life in Sprague-Dawley rat at 0.2 mg/kg, iv and measured upto 24 hrs by LC-MS/MS analysis; assay type: ADME, organism-based; conditions: in vivo, read-out: beta t1/2 (converted)
Method in brief: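 Single intravenous doses: mouse 1 mg/kg, SD rat 0.2 mg/kg, beagle dog 0.5 mg/kg, cynomolgus monkey 0.2 mg/kg. Plasma clearance, Vss and elimination half-life came from the plasma profiles. Values are means of two to three animals.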

[6] = Volume of distribution at steady state in Sprague-Dawley rat at 0.2 mg/kg, iv and measured upto 24 hrs by LC-MS/MS analysis; assay type: ADME, organism-based; conditions: in vivo, read-out: Vdss; method in brief: as §1
[7] = Brain to plasma permeability coefficient, Kp in CD-1 mouse plasma at 1 mg/kg,iv and measured upto 24 hrs by LC-MS/MS analysis; assay type: ADME, organism-based
Method in brief: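 Total brain to total plasma partition coefficient (Kp) measured in mouse, SD rat and cynomolgus monkey. The unbound ratio (Kp,uu) was corrected with brain homogenate binding. Values are means of two to three animals.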

[8] = AUC (0 to infinity) in CD-1 mouse plasma at 3 mg/kg, po and measured upto 24 hrs by LC-MS/MS analysis; assay type: ADME, organism-based; parameters: dose 3 mg/kg, time < 24 hrs, route po
Method in brief: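 Single oral 3 mg/kg dose in mouse, SD rat, beagle dog and cynomolgus monkey. Total plasma exposure after the oral dose gave Cmax, Tmax, AUC0-inf and F. Values are means of two to three animals.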

[9] = Volume of distribution at steady state in CD-1 mouse plasma at 1 mg/kg, iv and measured upto 24 hrs by LC-MS/MS analysis; assay type: ADME, organism-based; conditions: read-out: Vdss; method in brief: as §1
[10] = molecular target: P-gp (ABCB1) (Homo sapiens, UniProt P08183); assay: Substrate activity at human P-gp assessed as efflux ratio; assay type: ADME; conditions: not told
[11] = Unbound brain-to-plasma concentration ratio in Sprague-Dawley rat at 0.2 mg/kg, iv and measured upto 24 hrs by LC-MS/MS analysis; assay type: ADME, organism-based; conditions: read-out: K(p,uu,brain)
[12] = molecular target: Cytochrome P450 2B6 (Homo sapiens, UniProt P20813); assay: Induction of CYP2B6 in human hepatocytes; assay type: ADME, cell-based
Sequence of Cytochrome P450 2B6 (P20813 whole entry): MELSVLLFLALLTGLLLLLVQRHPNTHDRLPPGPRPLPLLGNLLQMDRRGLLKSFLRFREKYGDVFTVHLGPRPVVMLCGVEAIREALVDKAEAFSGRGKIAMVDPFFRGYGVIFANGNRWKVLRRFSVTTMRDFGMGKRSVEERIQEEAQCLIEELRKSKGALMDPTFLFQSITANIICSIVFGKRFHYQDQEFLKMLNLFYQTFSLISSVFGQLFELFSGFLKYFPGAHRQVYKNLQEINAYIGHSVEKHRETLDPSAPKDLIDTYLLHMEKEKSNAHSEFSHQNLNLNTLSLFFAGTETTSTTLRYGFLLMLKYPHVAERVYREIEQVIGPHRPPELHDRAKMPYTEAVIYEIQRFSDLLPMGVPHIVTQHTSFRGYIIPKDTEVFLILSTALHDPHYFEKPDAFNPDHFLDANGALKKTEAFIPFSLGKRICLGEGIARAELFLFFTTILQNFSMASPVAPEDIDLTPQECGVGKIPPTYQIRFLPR
Method in brief: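 CYP1A2, 2B6 and 3A4 induction measured in human hepatocytes.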

[13] = molecular target: Aryl hydrocarbon receptor (Homo sapiens, UniProt P35869); assay: Activation of human AhR
Sequence of Aryl hydrocarbon receptor (P35869 whole entry): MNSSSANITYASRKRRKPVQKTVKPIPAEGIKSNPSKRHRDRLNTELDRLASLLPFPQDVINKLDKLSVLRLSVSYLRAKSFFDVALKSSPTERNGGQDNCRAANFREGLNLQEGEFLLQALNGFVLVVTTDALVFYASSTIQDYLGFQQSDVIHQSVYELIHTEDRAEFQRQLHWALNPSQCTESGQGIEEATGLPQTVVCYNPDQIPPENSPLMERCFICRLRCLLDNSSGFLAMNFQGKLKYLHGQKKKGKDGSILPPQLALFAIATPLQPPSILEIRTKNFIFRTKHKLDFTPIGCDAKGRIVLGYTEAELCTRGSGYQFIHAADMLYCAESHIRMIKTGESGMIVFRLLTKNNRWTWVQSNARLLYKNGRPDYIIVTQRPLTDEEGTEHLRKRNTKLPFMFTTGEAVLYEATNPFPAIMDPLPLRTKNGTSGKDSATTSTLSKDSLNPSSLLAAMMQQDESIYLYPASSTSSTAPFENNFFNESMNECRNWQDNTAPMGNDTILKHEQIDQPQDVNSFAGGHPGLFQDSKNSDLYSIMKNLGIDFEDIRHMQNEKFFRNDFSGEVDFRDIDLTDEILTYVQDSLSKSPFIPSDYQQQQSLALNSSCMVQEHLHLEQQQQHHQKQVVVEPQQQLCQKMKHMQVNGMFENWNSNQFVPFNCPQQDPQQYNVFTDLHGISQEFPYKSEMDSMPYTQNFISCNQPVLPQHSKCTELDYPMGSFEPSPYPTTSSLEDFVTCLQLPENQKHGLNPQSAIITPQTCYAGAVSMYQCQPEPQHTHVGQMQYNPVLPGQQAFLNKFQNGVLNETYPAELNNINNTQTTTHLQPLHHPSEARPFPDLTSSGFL

[14] = molecular target: Cytochrome P450 2C9 (Homo sapiens, UniProt P11712); assay: Inhibition of CYP2C9 in human liver microsomes using […] as substrate preincubated for 15 mins followed by NADPH addition and measured after 8 mins by LC/MS/MS analysis; assay type: ADME, Microsome
Sequence of Cytochrome P450 2C9 (P11712 whole entry): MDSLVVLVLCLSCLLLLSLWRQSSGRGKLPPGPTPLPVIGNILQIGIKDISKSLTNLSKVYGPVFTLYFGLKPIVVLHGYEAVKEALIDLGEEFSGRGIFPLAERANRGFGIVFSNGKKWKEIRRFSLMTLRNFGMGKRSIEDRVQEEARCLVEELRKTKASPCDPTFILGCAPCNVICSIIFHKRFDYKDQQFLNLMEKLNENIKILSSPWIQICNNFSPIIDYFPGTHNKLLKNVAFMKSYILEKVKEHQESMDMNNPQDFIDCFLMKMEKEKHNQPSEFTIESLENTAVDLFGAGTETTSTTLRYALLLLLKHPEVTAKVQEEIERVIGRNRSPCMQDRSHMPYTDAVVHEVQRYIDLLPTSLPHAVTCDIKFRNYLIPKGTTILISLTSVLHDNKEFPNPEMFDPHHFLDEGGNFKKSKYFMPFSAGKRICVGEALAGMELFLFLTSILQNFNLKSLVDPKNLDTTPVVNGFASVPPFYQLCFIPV

[15] = molecular target: Cytochrome P450 2D6 (Homo sapiens, UniProt P10635); assay: Inhibition of CYP2D6 in human liver microsomes using […] as substrate preincubated for 15 mins followed by NADPH addition and measured after 8 mins by LC/MS/MS analysis; assay type: ADME, Microsome
Sequence of Cytochrome P450 2D6 (P10635 whole entry): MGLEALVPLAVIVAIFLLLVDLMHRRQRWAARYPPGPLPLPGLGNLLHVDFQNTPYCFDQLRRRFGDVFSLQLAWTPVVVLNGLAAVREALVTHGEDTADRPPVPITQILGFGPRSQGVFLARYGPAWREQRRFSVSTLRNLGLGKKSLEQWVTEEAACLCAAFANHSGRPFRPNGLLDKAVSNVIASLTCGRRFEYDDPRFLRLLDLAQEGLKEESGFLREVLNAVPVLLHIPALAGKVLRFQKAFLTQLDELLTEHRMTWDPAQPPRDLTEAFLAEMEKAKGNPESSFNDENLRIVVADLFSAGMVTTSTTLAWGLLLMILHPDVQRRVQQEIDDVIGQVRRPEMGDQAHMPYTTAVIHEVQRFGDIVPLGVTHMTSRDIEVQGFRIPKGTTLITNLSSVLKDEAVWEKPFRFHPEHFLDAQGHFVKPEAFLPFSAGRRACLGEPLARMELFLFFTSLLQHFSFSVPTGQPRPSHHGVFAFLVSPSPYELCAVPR

[16] = Metabolic stability in dog liver microsomes assessed as intrinsic clearance at 1 uM preincubated for 5 mins followed by NADPH addition and measured for 45 mins by LC/MS/MS analysis; assay type: ADME, Canis lupus familiaris, Microsome; conditions: time 50 min, read-out: CLH
[17] = Protein binding in dog plasma assessed as fraction unbound incubated for 4 hrs by equilibrium dialysis based LC/MS/MS analysis; assay type: ADME, cell-free, Canis lupus familiaris
[18] = Protein binding in mouse plasma assessed as fraction unbound incubated for 4 hrs by equilibrium dialysis based LC/MS/MS analysis; assay type: ADME, cell-free
[19] = Solubility of compound in FaSSGF; assay type: ADME
[20] = Genotoxicity in Salmonella typhimurium […] in presence of S9 fraction by Ames test; assay type: toxicity, subcellular; conditions: salmonella enterica subsp. enterica serovar typhimurium
Method in brief: (§2)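 Ames bacterial reverse mutation test in strains TA98 and […], run with and without S9 metabolic activation.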

[21] = Genotoxicity in Salmonella typhimurium TA98 in presence of S9 fraction by Ames test; assay type: toxicity, subcellular; conditions: salmonella enterica subsp. enterica serovar typhimurium; method in brief: as §2
[22] = molecular target: Kir2.1 (Homo sapiens, UniProt Q7Z4S6); assay: Inhibition of Kir2.1 (unknown origin) at 10 uM; assay type: toxicity
Sequence of Kir2.1 (Q7Z4S6 whole entry): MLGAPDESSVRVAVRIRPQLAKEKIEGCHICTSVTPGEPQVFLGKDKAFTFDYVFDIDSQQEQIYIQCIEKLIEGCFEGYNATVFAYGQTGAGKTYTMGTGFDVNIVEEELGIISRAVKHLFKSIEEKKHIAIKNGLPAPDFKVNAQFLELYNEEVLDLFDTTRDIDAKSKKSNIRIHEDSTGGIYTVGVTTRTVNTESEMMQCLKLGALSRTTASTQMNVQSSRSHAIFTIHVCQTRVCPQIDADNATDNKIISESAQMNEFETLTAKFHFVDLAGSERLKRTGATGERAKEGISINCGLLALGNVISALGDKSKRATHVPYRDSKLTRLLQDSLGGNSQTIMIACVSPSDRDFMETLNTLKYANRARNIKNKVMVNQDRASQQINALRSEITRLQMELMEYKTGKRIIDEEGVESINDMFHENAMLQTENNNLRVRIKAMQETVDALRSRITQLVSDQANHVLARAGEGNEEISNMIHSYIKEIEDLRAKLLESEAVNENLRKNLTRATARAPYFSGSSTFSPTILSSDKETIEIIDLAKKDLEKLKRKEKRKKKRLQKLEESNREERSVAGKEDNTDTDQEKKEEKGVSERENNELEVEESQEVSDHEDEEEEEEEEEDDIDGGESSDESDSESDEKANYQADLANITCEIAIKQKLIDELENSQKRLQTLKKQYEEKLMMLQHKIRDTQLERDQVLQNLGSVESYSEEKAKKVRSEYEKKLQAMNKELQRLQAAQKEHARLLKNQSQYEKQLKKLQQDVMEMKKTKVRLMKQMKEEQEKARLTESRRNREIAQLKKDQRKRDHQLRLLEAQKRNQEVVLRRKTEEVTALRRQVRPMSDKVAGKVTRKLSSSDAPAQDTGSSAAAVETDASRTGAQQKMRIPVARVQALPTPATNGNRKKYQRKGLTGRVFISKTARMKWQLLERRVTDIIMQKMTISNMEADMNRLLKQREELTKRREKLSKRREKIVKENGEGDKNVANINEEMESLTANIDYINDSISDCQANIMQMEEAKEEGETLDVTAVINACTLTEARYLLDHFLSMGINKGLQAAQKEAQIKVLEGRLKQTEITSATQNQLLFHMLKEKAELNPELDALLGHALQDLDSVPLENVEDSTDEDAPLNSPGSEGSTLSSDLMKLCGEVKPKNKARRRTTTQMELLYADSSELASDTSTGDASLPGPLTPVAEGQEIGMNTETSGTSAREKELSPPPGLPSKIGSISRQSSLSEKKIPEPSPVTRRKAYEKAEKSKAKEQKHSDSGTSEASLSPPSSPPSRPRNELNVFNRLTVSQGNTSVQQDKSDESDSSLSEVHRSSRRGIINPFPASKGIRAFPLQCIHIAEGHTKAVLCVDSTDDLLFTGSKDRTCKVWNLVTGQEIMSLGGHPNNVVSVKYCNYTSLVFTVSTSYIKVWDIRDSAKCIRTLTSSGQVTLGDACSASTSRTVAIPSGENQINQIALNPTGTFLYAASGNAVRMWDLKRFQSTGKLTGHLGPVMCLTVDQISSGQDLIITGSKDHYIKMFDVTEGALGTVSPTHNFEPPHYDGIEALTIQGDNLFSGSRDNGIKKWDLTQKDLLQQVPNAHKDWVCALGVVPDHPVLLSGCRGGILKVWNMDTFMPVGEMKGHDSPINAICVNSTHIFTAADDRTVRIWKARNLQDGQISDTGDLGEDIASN
Method in brief: (§3)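 Cardiac ion channel electrophysiology (functional EP) panel, with percent inhibition measured at 10 μM.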

[23] = molecular target: Kv4.3/KChIP2 (Homo sapiens, UniProt Q9NS61+Q9UK17); assay: Inhibition of Kv4.3/KChIP2 (unknown origin) at 10 uM; assay type: toxicity; method in brief: as §3
[24] = molecular target: Nav1.5 (Homo sapiens, UniProt Q14524); assay: Inhibition of Nav1.5 (unknown origin) at 10 uM; assay type: toxicity
Method in brief: (§4)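 Eurofins Cardiac Profiler functional electrophysiology panel of potassium, calcium and sodium cardiac ion channels, including hERG. Compound tested at 10 μM, reported as percent inhibition.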

[25] = molecular target: hERG (KCNH2) (Homo sapiens, UniProt Q12809); assay: Inhibition of human ERG at 10 uM; assay type: toxicity; method in brief: as §4
[26] = molecular target: Amine oxidase [flavin-containing] B (Homo sapiens, UniProt P27338); assay: Binding affinity to MAO-B (unknown origin)
Sequence of Amine oxidase [flavin-containing] B (P27338 whole entry): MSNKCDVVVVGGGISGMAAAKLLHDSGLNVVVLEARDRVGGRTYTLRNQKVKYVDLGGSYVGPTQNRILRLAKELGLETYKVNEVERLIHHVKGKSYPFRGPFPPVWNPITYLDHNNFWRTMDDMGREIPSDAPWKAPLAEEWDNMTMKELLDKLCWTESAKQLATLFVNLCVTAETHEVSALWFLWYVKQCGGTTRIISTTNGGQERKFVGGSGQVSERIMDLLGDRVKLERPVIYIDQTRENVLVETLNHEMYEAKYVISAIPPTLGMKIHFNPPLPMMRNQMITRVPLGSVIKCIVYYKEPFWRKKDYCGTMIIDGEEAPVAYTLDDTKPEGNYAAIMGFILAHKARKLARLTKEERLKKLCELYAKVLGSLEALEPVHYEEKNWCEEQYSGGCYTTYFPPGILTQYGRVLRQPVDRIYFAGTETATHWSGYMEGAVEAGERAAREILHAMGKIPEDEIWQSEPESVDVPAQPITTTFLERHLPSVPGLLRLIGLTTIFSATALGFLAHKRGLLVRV

[27] = molecular target: Metabotropic glutamate receptor 8 (Rattus norvegicus, UniProt P70579); assay: Positive allosteric modulator activity at rat mGlu8 in human HEK cells co-expressing […] assessed as increase in by thallium flux preincubated for 2.5 mins followed by gluatamate addition by thallium flux assay; assay type: cell-based
[28] = molecular target: Metabotropic glutamate receptor 7 (Rattus norvegicus, UniProt P35400); assay: Positive allosteric modulator activity at rat mGlu7 in human HEK cells co-expressing […] assessed as increase in by thallium flux preincubated for 2.5 mins followed by gluatamate addition by thallium flux assay; assay type: cell-based
[29] = molecular target: Metabotropic glutamate receptor 6 (Homo sapiens, UniProt O15303); assay: Positive allosteric modulator activity at human mGlu6 in human HEK cells co-expressing […] assessed as increase in by thallium flux preincubated for 2.5 mins followed by gluatamate addition by thallium flux assay; assay type: cell-based
[30] = molecular target: Metabotropic glutamate receptor 4 (Rattus norvegicus) (UniProt P31423); assay: Positive allosteric modulator activity at rat mGlu4 in human HEK cells co-expressing […] assessed as maximum increase in by thallium flux preincubated for 2.5 mins followed by gluatamate addition and measured for 2 mins by thallium flux assay; assay type: cell-based; conditions: filed as positive allosteric modulator, time 4.5 min

FC(F)(F)c1nccc2cc(Nc3n[nH]c4ncccc34)ccc12
bioavailability [1]: 58%
AUC [2]: 25300 ng·h/mL
concentration [3]: 148 nM
bioavailability [4]: 100%
half-life [5]: 1.05 h
Vd [6]: 3 L/kg
Kp at 24 h [7]: 0.78
AUC(0-inf) [8]: 1.55 µM·h
Vd [9]: 9.93 L/kg
efflux ratio [10]: 1.3
Kp uu at 24 h [11]: 0.09
Activity [12]: Not Active
Activity [13]: Not Active
IC50 [14]: > 30 µM
IC50 [15]: > 30 µM
CLint scaled at 1 µM [16]: 18.1 mL/min/kg
fraction unbound at 4 h [17]: 0.014
fraction unbound at 4 h [18]: 0.015
solubility [19]: 9 µg/mL (≈ 27.3 µM)
Activity [20]: Non-Toxic
Activity [21]: Non-Toxic
inhibition at 10 µM [22]: < 50%
inhibition at 10 µM [23]: < 50%
inhibition at 10 µM [24]: < 50%
inhibition at 10 µM [25]: < 50%
EC50 [26]: > 30 µM
EC50 [27]: > 10 µM
EC50 [28]: > 10 µM
EC50 [29]: > 10 µM
Emax [30]: 132%
